Results from ChEMBL document CHEMBL3860029, “Maximiscin Induces DNA Damage, Activates DNA Damage Response Pathways, and Has Selective Cytotoxic Activity against a Subtype of Triple-Negative Breast Cancer” (J Nat Prod, 2016).
Calls of active or inactive are those of the source. The rule behind the calls is not given here.

Columns and labels:
[1] = Cytotoxicity against human HCC70 cells after 48 hrs by SRB assay; format: functional; conditions: HCC70, 48 h, read-out: LC50 (the source's name)
Procedure, shortened: (§1)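 Cells grown in RPMI-1640 with 50 µg/mL gentamicin and 10% FBS at 37°C, 5% CO2, and passaged under 3 months after revival. Sulforhodamine B assay after 48 h of compound exposure, with cell density measured at time of treatment (T0). LC50 (50% cell death vs T0) interpolated by nonlinear regression. At least 3 independent experiments, each concentration in triplicate.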

[2] = Cytotoxicity against human MDA-MB-468 cells after 48 hrs by SRB assay; format: functional; conditions: MDA-MB-468, 48 h, read-out: LC50 (the source's name); procedure, shortened: as §1
[3] = Cytotoxicity against human MDA-MB-231 cells after 48 hrs by SRB assay; format: functional; conditions: MDA-MB-231, 48 h, read-out: LC50 (the source's name)
Procedure, shortened: as §1, with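 “in IMEM” for “in RPMI-1640”, “with 25” for “with 50”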

[4] = Cytotoxicity against human MDA-MB-453 cells after 48 hrs by SRB assay; format: functional; conditions: MDA-MB-453, 48 h, read-out: LC50 (the source's name)
Procedure, shortened: as §1, with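 “in IMEM” for “in RPMI-1640”, “with 25” for “with 50”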

[5] = Cytotoxicity against human BT549 cells after 48 hrs by SRB assay; format: functional; conditions: BT-549, 48 h, read-out: LC50 (the source's name); procedure, shortened: as §1
[6] = Cell cycle arrest in human MDA-MB-468 cells assessed as accumulation at G0/G1 phase at 1 to 10 uM after 18 hrs by propidium iodide staining based FACS analysis; format: functional
Procedure, shortened: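 MDA-MB-468 cells (RPMI-1640, 10% FBS, gentamicin) exposed to vehicle (DMSO) or compound for 18 h. Cells harvested and stained with Krishan's reagent (PI). DNA content read on a Muse Cell Analyzer to give phase distribution. n = 3; two-way ANOVA with Dunnett's post-hoc test.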

[7] = Selectivity ratio of LC50 for human MDA-MB-231 cells to LC50 for human MDA-MB-468 cells; format: functional
Procedure, shortened: (§2)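 Both LC50s come from 48 h sulforhodamine B assays, with T0 density measured at treatment. LC50 is 50% cell death vs T0, interpolated by nonlinear regression. At least 3 independent experiments, concentrations in triplicate. MDA-MB-468, HCC70 and BT-549 were grown in RPMI-1640. MDA-MB-231 and MDA-MB-453 were grown in IMEM.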

[8] = tested on: HCC70; assay: Selectivity ratio of LC50 for human HCC70 cells to LC50 for human MDA-MB-468 cells; format: functional; procedure, shortened: as §2
[9] = tested on: Mus musculus; assay: Toxicity in athymic nude mouse xenografted with human MDA-MB-468 cells assessed as weight loss at 5 mg/kg, ip administered daily for 21 days […] relative to control; format: organism-based; conditions: in vivo, 504 h
Procedure, shortened: (§3)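 Female athymic nude mice implanted s.c. bilaterally in each flank with 2 × 10^6 MDA-MB-468 cells in DPBS plus Matrigel. Dosing began at tumor volume of at least 150 mm3, with 7 or 8 tumors/group. Dose was 5 mg/kg i.p. daily for 21 days in 2.5% DMSO/2.5% Kolliphor EL in DPBS; controls untreated. Mice weighed and examined daily; calipers twice weekly; volume = length × width × height.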

[10] = molecular target: T1, Serine/threonine-protein kinase Chk1 (Homo sapiens) (UniProt O14757); assay: Induction of CHK1 phosphorylation at S345-residue in human MDA-MB-468 cells at 1 uM after 4 hrs by immunoblot analysis; format: cell-based
T1 sequence (whole entry): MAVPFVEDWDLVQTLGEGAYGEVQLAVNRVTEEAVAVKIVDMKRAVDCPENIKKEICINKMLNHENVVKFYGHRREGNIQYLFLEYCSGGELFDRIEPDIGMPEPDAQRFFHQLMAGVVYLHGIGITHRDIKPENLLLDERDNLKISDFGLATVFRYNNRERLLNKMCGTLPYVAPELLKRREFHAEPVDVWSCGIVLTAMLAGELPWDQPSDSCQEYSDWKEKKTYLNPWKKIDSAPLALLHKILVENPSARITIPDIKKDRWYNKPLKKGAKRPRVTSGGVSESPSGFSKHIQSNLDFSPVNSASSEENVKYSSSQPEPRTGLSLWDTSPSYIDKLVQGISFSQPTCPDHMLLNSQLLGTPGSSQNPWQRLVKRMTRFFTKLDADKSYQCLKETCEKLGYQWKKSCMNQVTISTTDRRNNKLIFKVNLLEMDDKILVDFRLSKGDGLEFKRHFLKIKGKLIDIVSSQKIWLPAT
Procedure, shortened: (§4)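 Whole-cell lysates of MDA-MB-468 cells taken after vehicle or compound treatment for the stated times. Lysis buffer held protease inhibitors, PMSF and Na3VO4. Equal protein run on SDS-PAGE, blotted to PVDF and probed for phospho-S345-Chk1, phospho-T68-Chk2 and phospho-S15-p53 alongside total proteins and β-actin. Read by near-infrared fluorescent secondaries.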

[11] = tested on: MDA-MB-468; assay: Antitumor activity against human MDA-MB-468 cells xenografted in athymic nude mouse assessed as tumor growth inhibition at 5 mg/kg, ip administered daily for 21 days measured on day 21 post dose relative to control; format: functional, organism-based; procedure, shortened: as §3
[12] = molecular target: Serine/threonine-protein kinase Chk2 (Homo sapiens) (UniProt O96017); assay: Induction of CHK2 phosphorylation at T68-residue in human MDA-MB-468 cells at 1 uM after 2 hrs by immunoblot analysis; format: cell-based; procedure, shortened: as §4
Sequence of Serine/threonine-protein kinase Chk2 (Homo sapiens) (O96017 whole entry): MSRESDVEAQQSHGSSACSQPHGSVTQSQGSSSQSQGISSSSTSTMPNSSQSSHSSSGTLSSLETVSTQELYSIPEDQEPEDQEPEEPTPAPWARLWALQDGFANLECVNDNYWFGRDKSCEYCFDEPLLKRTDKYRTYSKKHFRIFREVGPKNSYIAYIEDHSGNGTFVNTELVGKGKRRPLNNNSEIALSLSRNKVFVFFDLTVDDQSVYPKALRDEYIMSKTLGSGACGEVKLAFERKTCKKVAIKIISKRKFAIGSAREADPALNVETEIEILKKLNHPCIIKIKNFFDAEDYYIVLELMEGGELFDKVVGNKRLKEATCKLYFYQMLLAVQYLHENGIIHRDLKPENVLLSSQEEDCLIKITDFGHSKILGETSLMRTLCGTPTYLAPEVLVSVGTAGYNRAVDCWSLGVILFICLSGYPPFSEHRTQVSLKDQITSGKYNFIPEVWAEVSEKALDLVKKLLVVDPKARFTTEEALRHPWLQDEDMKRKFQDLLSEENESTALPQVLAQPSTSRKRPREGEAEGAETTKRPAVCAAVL

[13] = molecular target: Cellular tumor antigen p53 (Homo sapiens) (UniProt P04637); assay: Induction of p53 phosphorylation at serine15 in whole cell human MDA-MB-468 cell lysates at 1 uM by antibody microarray assay; format: cell-based; conditions: TDE = time-dependent effect
Sequence of Cellular tumor antigen p53 (Homo sapiens) (P04637 whole entry, looked up): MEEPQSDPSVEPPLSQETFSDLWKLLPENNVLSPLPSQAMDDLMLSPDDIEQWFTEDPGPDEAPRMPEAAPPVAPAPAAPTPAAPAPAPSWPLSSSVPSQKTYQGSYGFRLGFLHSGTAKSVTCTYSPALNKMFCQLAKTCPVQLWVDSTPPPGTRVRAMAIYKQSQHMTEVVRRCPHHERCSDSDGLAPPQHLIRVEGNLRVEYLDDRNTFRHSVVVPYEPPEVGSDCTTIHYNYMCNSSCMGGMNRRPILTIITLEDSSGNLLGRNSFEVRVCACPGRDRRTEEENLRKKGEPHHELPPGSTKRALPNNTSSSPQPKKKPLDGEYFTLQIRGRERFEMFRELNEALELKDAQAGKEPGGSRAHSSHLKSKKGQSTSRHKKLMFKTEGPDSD
Procedure, shortened: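 MDA-MB-468 whole-cell lysates, prepared as for immunoblotting after early post-treatment time points, applied to a PathScan intracellular signaling antibody array with fluorescent readout. Near-infrared signals imaged and quantified.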

[14] = Selectivity ratio of LC50 for human MDA-MB-453 cells to LC50 for human MDA-MB-468 cells; format: functional; procedure, shortened: as §2
[15] = tested on: MDA-MB-468; assay: Induction of DNA double stranded break in human MDA-MB-468 cells assessed as increase in gamma-H2A.X foci at 1 to 10 uM after 18 hrs by nucblue staining based immunofluorescent microscopic analysis; format: functional, cell-based
Procedure, shortened: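 MDA-MB-468 cells on glass coverslips, adhered overnight, then exposed 18 h. Paraformaldehyde fixation, blocking in 10% bovine calf serum/DPBS 20 min at room temperature, then anti-γ-H2A.X in 1% BSA/0.3% Triton X-100. Detection with Alexa Fluor 594 secondary and NucBlue nuclear counterstain at 60× objective. Two independent experiments, each concentration in duplicate.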

[16] = tested on: BT-549; assay: Selectivity ratio of LC50 for human BT549 cells to LC50 for human MDA-MB-468 cells; format: functional; procedure, shortened: as §2
[17] = molecular target: Cellular tumor antigen p53 (Homo sapiens) (UniProt P04637); assay: Induction of p53 phosphorylation at serine15 in human MDA-MB-468 cells after 2 hrs at 1 uM by immunoblot analysis; format: cell-based; procedure, shortened: as §4

**Q.** What does the source list for `CC(=O)O[C@H]1C(=O)[C@@]2(C)[C@H]([C@H](OC(=O)c3ccccc3)[C@]3(O)C[C@H](OC(=O)[C@H](O)[C@@H](NC(=O)c4ccccc4)c4ccccc4)C(C)=C1C3(C)C)[C@]1(OC(C)=O)CO[C@@H]1C[C@@H]2O` [PACLITAXEL]?
**A.** CC50 [1]: > 0.0312 µM; CC50 [2]: 9.8 nM; CC50 [3]: > 0.0625 µM; CC50 [4]: 0.0082 µM; CC50 [5]: 0.018 µM

**Q.** What does the source list for `C=C[C@@H]1C[C@H](C)C[C@H](C)[C@H]1c1c(O)ccn(O[C@@H]2C(C(=O)OC)=C[C@@H](O)[C@@H](O)[C@H]2O)c1=O`?
**A.** Activity [6]: Active; CC50 [1]: 39 µM; RatioLC50 [7]: 25 - 100; CC50 [2]: 600 nM; RatioLC50 [8]: 25 - 100; Activity [9]: 12%; Activity [10]: Active; TGI [11]: Active; CC50 [3]: 60 µM; Activity [12]: Active; Activity [13]: Tde; RatioLC50 [14]: 25 - 100; CC50 [4]: 15 µM; Activity [15]: Dose-dependent effect; RatioLC50 [16]: 25 - 100; CC50 [5]: 15 µM; Activity [17]: Active
